For nine compounds, MBC and MIC results are on record in ChEMBL document CHEMBL1143313, “Synthesis of novel 4,6-di(substituted)amino-1,2-dihydro-1,3,5-triazine derivatives as topical antiseptic agents” (2009).

Holding throughout (format): functional
The test system of test [1] is Staphylococcus aureus. Put plainly: Bactericidal activity against methicillin-resistant Staphylococcus aureus 97-115 preincubated for 5 mins before addition of growth medium measured after 40 to 48 hrs. The procedure, abridged: (§1)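 Read-out is the minimal bactericidal concentration (MBC), taken after 1, 3 and 5 min contact of compound with the test organism.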
Test [2] has as its system Staphylococcus aureus. Put plainly: Antibacterial activity against methicillin-resistant Staphylococcus aureus 97-115 after 24 hrs. The procedure, abridged: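 Read-out is the minimal inhibitory concentration (MIC), taken after 24 h incubation with the test organism.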
The test system of test [3] is Staphylococcus aureus. Nature of the test: Bactericidal activity against methicillin-resistant Staphylococcus aureus 97-115 preincubated for 1 min before addition of growth medium measured after 40 to 48 hrs. In short, it runs like this:
as §1

For test [4], the system named is Staphylococcus aureus. Nature of the test: Bactericidal activity against Staphylococcus aureus 209PJC preincubated for 5 mins before addition of growth medium measured after 40 to 48 hrs.
In test [5] the test system is Escherichia coli. Put plainly: Bactericidal activity against Escherichia coli NIHJ JC-2 preincubated for 3 mins before addition of growth medium measured after 40 to 48 hrs.
The subject of test [6] is Staphylococcus aureus. Put plainly: Bactericidal activity against methicillin-resistant Staphylococcus aureus 97-115 preincubated for 3 mins before addition of growth medium measured after 40 to 48 hrs. In short, it runs like this:
as §1

Test [7] has as its system Escherichia coli. Put plainly: Antibacterial activity against Escherichia coli NIHJ JC-2 after 24 hrs. The procedure, abridged: (§2)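 Value is the minimal inhibitory concentration (MIC) against the test organism, read after 24 h of incubation.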
Test [8] deals with Pseudomonas aeruginosa. Nature of the test: Bactericidal activity against Pseudomonas aeruginosa PAO1 preincubated for 3 mins before addition of growth medium measured after 40 to 48 hrs.
In test [9] the test system is Pseudomonas aeruginosa. Nature of the test: Bactericidal activity against Pseudomonas aeruginosa PAO1 preincubated for 5 mins before addition of growth medium measured after 40 to 48 hrs.
Test [10] relates to Staphylococcus aureus. Put plainly: Bactericidal activity against Staphylococcus aureus 209PJC preincubated for 3 mins before addition of growth medium measured after 40 to 48 hrs.
The subject of test [11] is Pseudomonas aeruginosa. Nature of the test: Bactericidal activity against Pseudomonas aeruginosa PAO1 preincubated for 1 min before addition of growth medium measured after 40 to 48 hrs.
In test [12] the test system is Staphylococcus aureus. Put plainly: Bactericidal activity against Staphylococcus aureus 209PJC preincubated for 1 min before addition of growth medium measured after 40 to 48 hrs.
For test [13], the system named is Pseudomonas aeruginosa. Put plainly: Antibacterial activity against Pseudomonas aeruginosa PAO1. In short, it runs like this:
as §2

For test [14], the system named is Staphylococcus aureus. Nature of the test: Antibacterial activity against Staphylococcus aureus 209PJC after 24 hrs. The procedure, abridged: as §2
The subject of test [15] is Escherichia coli. Nature of the test: Bactericidal activity against Escherichia coli NIHJ JC-2 preincubated for 5 mins before addition of growth medium measured after 40 to 48 hrs.
Test [16] deals with Escherichia coli. Put plainly: Bactericidal activity against Escherichia coli NIHJ JC-2 preincubated for 1 min before addition of growth medium measured after 40 to 48 hrs.

Take `CC(=O)O.CCCCCCCCNC1=NC(C)(C)NC(NCc2ccc(Cl)cc2)=N1`: the MBC (commonly the lowest tested concentration that kills the bacteria rather than only halting them) in the test on Staphylococcus aureus [1] came out at 6.3 µg/mL; in the test on Staphylococcus aureus [3], 6.3 µg/mL; against Staphylococcus aureus [4], 3.1 µg/mL; against Escherichia coli [5] it was 1.6 µg/mL; against Staphylococcus aureus [6], 6.3 µg/mL; with Pseudomonas aeruginosa [8], 1.6 µg/mL. In addition, the minimal bactericidal concentration (MBC) against Pseudomonas aeruginosa [9] came out at 1.6 µg/mL; with Staphylococcus aureus [10], 3.1 µg/mL; in the test with Pseudomonas aeruginosa [11], 6.3 µg/mL; against Staphylococcus aureus [12] it was 3.1 µg/mL; against Escherichia coli [15], 1.6 µg/mL; with Escherichia coli [16], 3.1 µg/mL. Also, the minimal inhibitory concentration (MIC) (usually the lowest concentration found to suppress growth) came to 0.8 µg/mL in the test on Staphylococcus aureus [2], 25 µg/mL with Escherichia coli [7], 25 µg/mL in the test on Pseudomonas aeruginosa [13] and 0.8 µg/mL in the test with Staphylococcus aureus [14].
Consider `CC(=O)O.CCCCCCCCNC1=NC(C)(C)NC(Nc2ccccc2)=N1`, for which the minimal bactericidal concentration (MBC) in the test on Staphylococcus aureus [1] worked out at 12.5 µg/mL; against Staphylococcus aureus [3], 25 µg/mL; against Staphylococcus aureus [4] it was 6.3 µg/mL; with Escherichia coli [5] it was 6.3 µg/mL; with Staphylococcus aureus [6], 12.5 µg/mL; against Pseudomonas aeruginosa [8], 12.5 µg/mL. The MBC in the test on Pseudomonas aeruginosa [9] turned out to be 6.3 µg/mL; in the test on Staphylococcus aureus [10] it was 6.3 µg/mL; in the test with Pseudomonas aeruginosa [11], 25 µg/mL; with Staphylococcus aureus [12] it was 25 µg/mL; against Escherichia coli [15], 6.3 µg/mL; in the test with Escherichia coli [16] it was 12.5 µg/mL. Besides, the minimal inhibitory concentration (MIC) with Staphylococcus aureus [2] turned out to be 1.6 µg/mL; in the test with Escherichia coli [7], 25 µg/mL; with Pseudomonas aeruginosa [13] it was 50 µg/mL; against Staphylococcus aureus [14], 1.6 µg/mL.
On to `CC(=O)O.CCCCCCCCCNC1=NC(C)(C)NC(Nc2ccccc2)=N1`, for which the MBC is 25 µg/mL in the test with Staphylococcus aureus [1]; 25 µg/mL against Staphylococcus aureus [3]; 6.3 µg/mL in the test on Staphylococcus aureus [4]; 6.3 µg/mL in the test on Escherichia coli [5]; 25 µg/mL with Staphylococcus aureus [6]; 3.1 µg/mL in the test with Pseudomonas aeruginosa [8]. The MBC against Pseudomonas aeruginosa [9] was 3.1 µg/mL; in the test on Staphylococcus aureus [10], 6.3 µg/mL; with Pseudomonas aeruginosa [11], 6.3 µg/mL; in the test with Staphylococcus aureus [12] it was 12.5 µg/mL; against Escherichia coli [15], 3.1 µg/mL; in the test on Escherichia coli [16], 12.5 µg/mL. The MIC in the test on Staphylococcus aureus [2] is 0.8 µg/mL; in the test on Escherichia coli [7] it was 12.5 µg/mL; against Pseudomonas aeruginosa [13], 12.5 µg/mL; against Staphylococcus aureus [14], 0.8 µg/mL.
As to `CC(=O)O.CCCCCCCCCNC1=NC(C)(C)NC(NCCc2ccccc2)=N1`, the minimum bactericidal concentration (MBC) with Staphylococcus aureus [1] worked out at 6.3 µg/mL; against Staphylococcus aureus [3], 25 µg/mL; against Staphylococcus aureus [4] it was 6.3 µg/mL; against Escherichia coli [5], 3.1 µg/mL; against Staphylococcus aureus [6], 12.5 µg/mL; with Pseudomonas aeruginosa [8] it was 3.1 µg/mL. In addition, the minimal bactericidal concentration (MBC) against Pseudomonas aeruginosa [9] came out at 1.6 µg/mL; in the test with Staphylococcus aureus [10] it was 12.5 µg/mL; against Pseudomonas aeruginosa [11] it was 12.5 µg/mL; in the test with Staphylococcus aureus [12], 25 µg/mL; with Escherichia coli [15], 3.1 µg/mL; in the test on Escherichia coli [16] it was 12.5 µg/mL. Besides, the MIC with Staphylococcus aureus [2] stood at 0.8 µg/mL; in the test on Escherichia coli [7], 12.5 µg/mL; in the test on Pseudomonas aeruginosa [13], 12.5 µg/mL; in the test on Staphylococcus aureus [14], 0.4 µg/mL.
As for `CC(=O)O.CCCCCCCCNC1=NC(NCCCCC)=NC(C)(C)N1`, the MBC was 3.1 µg/mL in the test with Staphylococcus aureus [1]; 6.3 µg/mL against Staphylococcus aureus [3]; 3.1 µg/mL in the test on Staphylococcus aureus [4]; 6.3 µg/mL in the test with Escherichia coli [5]; 3.1 µg/mL in the test with Staphylococcus aureus [6]; 3.1 µg/mL in the test on Pseudomonas aeruginosa [8]. Also, the minimum bactericidal concentration (MBC) was determined as 3.1 µg/mL against Pseudomonas aeruginosa [9]; 3.1 µg/mL in the test on Staphylococcus aureus [10]; 6.3 µg/mL in the test with Pseudomonas aeruginosa [11]; 3.1 µg/mL in the test with Staphylococcus aureus [12]; 6.3 µg/mL against Escherichia coli [15]; 12.5 µg/mL in the test on Escherichia coli [16]. Moreover, the MIC stood at 1.6 µg/mL against Staphylococcus aureus [2], 25 µg/mL in the test with Escherichia coli [7], 25 µg/mL in the test on Pseudomonas aeruginosa [13] and 1.6 µg/mL in the test with Staphylococcus aureus [14].
Consider `CC(=O)O.CCCCCCCCCNC1=NC(C)(C)NC(NCc2ccc(C)cc2)=N1`, for which the minimum bactericidal concentration (MBC) with Staphylococcus aureus [1] came to 12.5 µg/mL; in the test with Staphylococcus aureus [3] it was 25 µg/mL; against Staphylococcus aureus [4], 3.1 µg/mL; with Escherichia coli [5] it was 1.6 µg/mL; in the test on Staphylococcus aureus [6], 12.5 µg/mL; with Pseudomonas aeruginosa [8] it was 3.1 µg/mL. The minimal bactericidal concentration (MBC) in the test with Pseudomonas aeruginosa [9] is 3.1 µg/mL; in the test on Staphylococcus aureus [10], 3.1 µg/mL; in the test with Pseudomonas aeruginosa [11], 12.5 µg/mL; against Staphylococcus aureus [12] it was 6.3 µg/mL; against Escherichia coli [15] it was 1.6 µg/mL; in the test on Escherichia coli [16], 6.3 µg/mL. Further, the MIC against Staphylococcus aureus [2] came out at 0.8 µg/mL; in the test on Escherichia coli [7], 25 µg/mL; with Pseudomonas aeruginosa [13], 50 µg/mL; in the test on Staphylococcus aureus [14], 0.8 µg/mL.
In the case of `CCCCCCCCCCNC1=NC(C)(C)NC(NCCc2ccc(OC)cc2)=N1.Cl`, the minimum bactericidal concentration (MBC) was found to be 6.3 µg/mL with Staphylococcus aureus [1]; 25 µg/mL with Staphylococcus aureus [3]; 6.3 µg/mL against Staphylococcus aureus [4]; 1.6 µg/mL in the test on Escherichia coli [5]; 6.3 µg/mL against Staphylococcus aureus [6]; 3.1 µg/mL against Pseudomonas aeruginosa [8]. The minimum bactericidal concentration (MBC) in the test with Pseudomonas aeruginosa [9] came out at 1.6 µg/mL; in the test on Staphylococcus aureus [10], 12.5 µg/mL; in the test on Pseudomonas aeruginosa [11] it was 3.1 µg/mL; in the test on Staphylococcus aureus [12], 50 µg/mL; against Escherichia coli [15] it was 1.6 µg/mL; in the test on Escherichia coli [16] it was 3.1 µg/mL. Further, the MIC in the test with Staphylococcus aureus [2] was 0.8 µg/mL; against Escherichia coli [7] it was 50 µg/mL; in the test with Pseudomonas aeruginosa [13] it was 50 µg/mL; against Staphylococcus aureus [14] it was 0.4 µg/mL.
As for `CC(=O)O.CCCCCCCCNC1=NC(C)(C)NC(NCc2ccc(C(F)(F)F)cc2)=N1`, the minimal bactericidal concentration (MBC) with Staphylococcus aureus [1] was 6.3 µg/mL; in the test on Staphylococcus aureus [3], 6.3 µg/mL; in the test with Staphylococcus aureus [4] it was 6.3 µg/mL; against Escherichia coli [5], 3.1 µg/mL; with Staphylococcus aureus [6] it was 6.3 µg/mL; in the test on Pseudomonas aeruginosa [8], 6.3 µg/mL. The MBC in the test on Pseudomonas aeruginosa [9] was found to be 6.3 µg/mL; against Staphylococcus aureus [10], 6.3 µg/mL; with Pseudomonas aeruginosa [11], 12.5 µg/mL; in the test on Staphylococcus aureus [12], 12.5 µg/mL; with Escherichia coli [15], 3.1 µg/mL; against Escherichia coli [16], 3.1 µg/mL. Besides, the MIC against Staphylococcus aureus [2] worked out at 0.8 µg/mL; with Escherichia coli [7], 50 µg/mL; in the test on Pseudomonas aeruginosa [13] it was 25 µg/mL; against Staphylococcus aureus [14], 0.4 µg/mL.
For the compound `CC(=O)O.CCCCCCCCCCCCNC1=NC(C)(C)NC(NCC)=N1`, the MBC against Staphylococcus aureus [1] is 6.3 µg/mL; in the test with Staphylococcus aureus [3], 25 µg/mL; against Staphylococcus aureus [4], 1.6 µg/mL; with Escherichia coli [5] it was 3.1 µg/mL; in the test with Staphylococcus aureus [6] it was 12.5 µg/mL; in the test with Pseudomonas aeruginosa [8], 3.1 µg/mL. Further, the minimum bactericidal concentration (MBC) in the test with Pseudomonas aeruginosa [9] was determined as 3.1 µg/mL; against Staphylococcus aureus [10], 3.1 µg/mL; against Pseudomonas aeruginosa [11], 3.1 µg/mL; against Staphylococcus aureus [12], 3.1 µg/mL; in the test on Escherichia coli [15], 3.1 µg/mL; against Escherichia coli [16] it was 12.5 µg/mL. Also, the MIC against Staphylococcus aureus [2] turned out to be 1.6 µg/mL; with Escherichia coli [7] it was 12.5 µg/mL; against Pseudomonas aeruginosa [13], 50 µg/mL; in the test with Staphylococcus aureus [14], 0.8 µg/mL.
